Measurements from different studies.
Lines come from different studies, so protocols differ.
Cell line: A2780
Read-out: cell growth or viability

Compound | assay | conditions | measurement | value
Cc1[nH]c2ccccc2c1CCNCc1ccc(/C=C/C(=O)NO)cc1 | crystal violet | 48 h | IC50 | 3.9 nM
CC[C@@H]1C=CC(=O)O[C@@H]1C[C@@H](OC)[C@H](C)[C@H](OC)[C@@H](C)Cc1ccc(F)cc1 | MTT | 48 h | GI50 | 1930 nM
COc1ccc(C(=O)O[C@@H]2CN3Cc4c(cc5c(c4OC)OCO5)[C@@]24C=C[C@H](OC)C[C@@H]34)cc1 | WST-1 | – | IC50 | > 10000 nM
Nc1ccn([C@@H]2O[C@H](CO)[C@@H](O)C2(F)F)c(=O)n1 | CCK-8 | 72 h | IC50 | 4.7 nM
C[C@H]1O[C@@H](n2cc(F)c(=O)[nH]c2=O)[C@H](O)[C@@H]1O | CCK-8 | 48 h | IC50 | > 50000 nM
CC[C@@H]1C=CC(=O)O[C@@H]1C[C@@H](O)[C@H](C)[C@H](OC)[C@@H](C)Cc1ccccc1 | MTT | 48 h | GI50 | 81.9 nM
CC(=O)O[C@H]1C(=O)[C@@]2(C)[C@H]([C@H](OC(=O)c3ccccc3)[C@]3(O)C[C@H](OC(=O)[C@H](O)[C@@H](NC(=O)c4ccccc4)c4ccccc4)C(C)=C1C3(C)C)[C@]1(OC(C)=O)CO[C@@H]1C[C@@H]2O | CCK-8 | 72 h | IC50 | 8.2 nM
COc1ccc(C(=O)O[C@@H]2CN3Cc4c(cc5c(c4OC)OCO5)[C@@]24C=C[C@H](OC)C[C@@H]34)cc1OC | WST-1 | – | IC50 | 6000 nM
CC(C)C(=O)Nc1ccc([N+](=O)[O-])c(C(F)(F)F)c1 | CCK-8 | 48 h | IC50 | > 50000 nM
CCC[C@H](Nc1nc(-c2ccc(NC(=O)NCC)c(OC)c2)ncc1C)c1cccnc1 | fluorescence | 72 h | IC50 | 54.6 nM
CC[C@@H]1C=CC(=O)O[C@@H]1C[C@@H](O)[C@H](C)[C@H](OC)[C@@H](C)Cc1ccc(F)cc1 | MTT | 48 h | GI50 | 215 nM
Cc1ccc2ccc3ccc(C)nc3c2n1.[C-]#[N+]c1ccc(C)cc1.[C-]#[O+].[C-]#[O+].[C-]#[O+].[Re+] | MTT | 24 h | EC50 | 1400 nM
CC[C@]1(O)C[C@H]2CN(CCc3c([nH]c4ccccc34)[C@@](C(=O)OC)(c3cc4c(cc3OC)N(C=O)[C@H]3[C@@](O)(C(=O)OC)[C@H](OC(C)=O)[C@]5(CC)C=CCN6CC[C@]43[C@@H]65)C2)C1 | fluorescence | 72 h | IC50 | 0.22 nM
COc1c2c(cc3c1OCO3)[C@]13C=C[C@H](OC)C[C@H]1N(C2)C[C@H]3OC(=O)c1cccc(C)c1 | WST-1 | – | IC50 | > 10000 nM
